# How the values were obtained:
# Type in all cases: functional
# HCT-116 = experiment: Growth inhibition of human HCT116 cells at 10 uM relative to control; details: values are per cent of control
# How it was run: (§1)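 Single-dose preliminary screen in the NCI human cancer cell line panel, run by the NIH. Percent inhibition of cell line growth was calculated by comparison with untreated samples.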
# HCT-15 = experiment: Growth inhibition of human HCT15 cells at 10 uM relative to control; details: values are per cent of control; how it was run: as §1
# HT-29 = experiment: Growth inhibition of human HT-29 cells at 10 uM relative to control; details: values are per cent of control; how it was run: as §1
# KM12 = experiment: Growth inhibition of human KM12 cells at 10 uM relative to control; details: values are per cent of control; how it was run: as §1
# SW-620 = experiment: Growth inhibition of human SW620 cells at 10 uM relative to control; details: values are per cent of control
# How it was run: (§2)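 Single-dose NCI human tumour cell line screen, run by the NIH. Percent inhibition of cell line growth was calculated by comparison with untreated samples.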
# BT-549 = experiment: Growth inhibition of human BT549 cells at 10 uM relative to control; details: values are per cent of control; how it was run: as §1
# [1] = Growth inhibition of human Hs 578T cells at 10 uM relative to control; details: values are per cent of control; how it was run: as §1
# MCF7 = experiment: Growth inhibition of human MCF7 cells at 10 uM relative to control; details: values are per cent of control; how it was run: as §1
# MDA-MB-231 = experiment: Growth inhibition of human MDA-MB-231 cells at 10 uM relative to control; details: values are per cent of control; how it was run: as §1
# MDA-MB-435 = experiment: Growth inhibition of human MDA-MB-435 cells at 10 uM relative to control; details: values are per cent of control; how it was run: as §1
# MDA-MB-468 = experiment: Growth inhibition of human MDA-MB-468 cells at 10 uM relative to control; details: values are per cent of control; how it was run: as §1
# NCI/ADR-RES = experiment: Growth inhibition of human NCI/ADR-RES cells at 10 uM relative to control; details: values are per cent of control; how it was run: as §1
# T47D = experiment: Growth inhibition of human T47D cells at 10 uM relative to control; details: values are per cent of control; how it was run: as §2
# IGROV-1 = experiment: Growth inhibition of human IGROV1 cells at 10 uM relative to control; details: values are per cent of control; how it was run: as §1
# OVCAR-4 = experiment: Growth inhibition of human OVCAR4 cells at 10 uM relative to control; details: values are per cent of control; how it was run: as §1
# OVCAR-5 = experiment: Growth inhibition of human OVCAR5 cells at 10 uM relative to control; details: values are per cent of control; how it was run: as §1
# OVCAR-8 = experiment: Growth inhibition of human OVCAR8 cells at 10 uM relative to control; details: values are per cent of control; how it was run: as §1
# SK-OV-3 = experiment: Growth inhibition of human SKOV3 cells at 10 uM relative to control; details: values are per cent of control; how it was run: as §1
# CCRF-CEM = experiment: Growth inhibition of human CCRF-CEM cells at 10 uM relative to control; details: values are per cent of control; how it was run: as §1
# HL-60(TB) = experiment: Growth inhibition of human HL-60(TB) cells at 10 uM relative to control; details: read-out: INH
# How it was run: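 Single-dose cell line screen run by the NCI (NIH) in its human cancer cell line panel, which includes the leukemia line HL-60(TB). Percent growth inhibition was calculated by comparison with untreated samples.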
# K562 = experiment: Growth inhibition of human K562 cells at 10 uM relative to control; details: values are per cent of control; how it was run: as §1
# MOLT-4 = experiment: Growth inhibition of human MOLT4 cells at 10 uM relative to control; details: values are per cent of control; how it was run: as §1
# [2] = Growth inhibition of human RPMI8266 cells at 10 uM relative to control; details: values are per cent of control; how it was run: as §1
# 786-0 = experiment: Growth inhibition of human 786-0 cells at 10 uM relative to control; details: values are per cent of control; how it was run: as §1
# A498 = experiment: Growth inhibition of human A498 cells at 10 uM relative to control; details: values are per cent of control; how it was run: as §1
# ACHN = experiment: Growth inhibition of human ACHN cells at 10 uM relative to control; details: values are per cent of control; how it was run: as §1
# CAKI-1 = experiment: Growth inhibition of human Caki1 cells at 10 uM relative to control; details: values are per cent of control; how it was run: as §1
# SN12C = experiment: Growth inhibition of human SN12C cells at 10 uM relative to control; details: values are per cent of control; how it was run: as §1
# TK-10 = experiment: Growth inhibition of human TK10 cells at 10 uM relative to control; details: values are per cent of control; how it was run: as §2
# UO-31 = experiment: Growth inhibition of human UO31 cells at 10 uM relative to control; details: values are per cent of control; how it was run: as §2
# LOX IMVI = experiment: Growth inhibition of human LOXIMVI cells at 10 uM relative to control; details: values are per cent of control; how it was run: as §1
# M14 = experiment: Growth inhibition of human M14 cells at 10 uM relative to control; details: values are per cent of control; how it was run: as §1
# Malme-3M = experiment: Growth inhibition of human MALME-3M cells at 10 uM relative to control; details: values are per cent of control; how it was run: as §1
# SK-MEL-2 = experiment: Growth inhibition of human SK-MEL-2 cells at 10 uM relative to control; details: values are per cent of control; how it was run: as §1
# SK-MEL-28 = experiment: Growth inhibition of human SK-MEL-28 cells at 10 uM relative to control; details: values are per cent of control; how it was run: as §1
# UACC-257 = experiment: Growth inhibition of human UACC257 cells at 10 uM relative to control; details: values are per cent of control; how it was run: as §2
# UACC-62 = experiment: Growth inhibition of human UACC62 cells at 10 uM relative to control; details: values are per cent of control; how it was run: as §2
# DU-145 = experiment: Growth inhibition of human DU145 cells at 10 uM relative to control; details: values are per cent of control; how it was run: as §1
# PC-3 = experiment: Growth inhibition of human PC3 cells at 10 uM relative to control; details: values are per cent of control; how it was run: as §1
# SF-268 = experiment: Growth inhibition of human SF268 cells at 10 uM relative to control; details: values are per cent of control; how it was run: as §1
# SF-295 = experiment: Growth inhibition of human SF295 cells at 10 uM relative to control; details: values are per cent of control; how it was run: as §1
# SF-539 = experiment: Growth inhibition of human SF539 cells at 10 uM relative to control; details: values are per cent of control; how it was run: as §1
# SNB-19 = experiment: Growth inhibition of human SNB19 cells at 10 uM relative to control; details: values are per cent of control; how it was run: as §1
# SNB-75 = experiment: Growth inhibition of human SNB75 cells at 10 uM relative to control; details: values are per cent of control; how it was run: as §2
# U-251 = experiment: Growth inhibition of human U251 cells at 10 uM relative to control; details: values are per cent of control; how it was run: as §2
# cells [3] = details: Homo sapiens, Cancer cell lines
# cells [4] = details: Homo sapiens, Cancer cell lines; remark: listed apart in the source
# Leukemia cell = experiment: cells; details: Homo sapiens
# cells [5] = details: Homo sapiens, Cancer cell lines; remark: listed apart in the source
# Melanoma cell = experiment: cells; details: Homo sapiens
# cells [6] = details: Homo sapiens, Cancer cell lines; remark: listed apart in the source
# cells [7] = details: Homo sapiens, Cancer cell lines; remark: listed apart in the source
# A549 = experiment: Growth inhibition of human A549 cells at 10 uM relative to control; details: values are per cent of control; how it was run: as §1
# EKVX = experiment: Growth inhibition of human EKVX cells at 10 uM relative to control; details: values are per cent of control; how it was run: as §1
# HOP-62 = experiment: Growth inhibition of human HOP62 cells at 10 uM relative to control; details: values are per cent of control; how it was run: as §1
# HOP-92 = experiment: Growth inhibition of human HOP92 cells at 10 uM relative to control; details: values are per cent of control; how it was run: as §1
# NCI-H226 = experiment: Growth inhibition of human NCI-H226 cells at 10 uM relative to control; details: values are per cent of control; how it was run: as §1
# NCI-H23 = experiment: Growth inhibition of human NCI-H23 cells at 10 uM relative to control; details: values are per cent of control; how it was run: as §1
# NCI-H322M = experiment: Growth inhibition of human NCI-H322M cells at 10 uM relative to control; details: values are per cent of control; how it was run: as §1
# NCI-H460 = experiment: Growth inhibition of human NCI-H460 cells at 10 uM relative to control; details: values are per cent of control; how it was run: as §1
# NCI-H522 = experiment: Growth inhibition of human NCI-H522 cells at 10 uM relative to control; details: values are per cent of control; how it was run: as §1
# COLO 205 = experiment: Growth inhibition of human COLO205 cells at 10 uM relative to control; details: values are per cent of control; how it was run: as §1
# HCC 2998 = experiment: Growth inhibition of human HCC2998 cells at 10 uM relative to control; details: values are per cent of control; how it was run: as §1
smiles,measurement,setting,value
O=C(/C=C/c1cn(CC(=O)Nc2ccccc2)nn1)NO,"growth, % of control at 10 µM",HCT-116,55.3%
same,"growth, % of control at 10 µM",HCT-15,105%
same,"growth, % of control at 10 µM",HT-29,51.9%
same,"growth, % of control at 10 µM",KM12,76%
same,"growth, % of control at 10 µM",SW-620,91.5%
same,"growth, % of control at 10 µM",BT-549,83.6%
same,"growth, % of control at 10 µM",[1],84.2%
same,"growth, % of control at 10 µM",MCF7,95.8%
same,"growth, % of control at 10 µM",MDA-MB-231,104%
same,"growth, % of control at 10 µM",MDA-MB-435,63.4%
same,"growth, % of control at 10 µM",MDA-MB-468,64.2%
same,"growth, % of control at 10 µM",NCI/ADR-RES,13.4%
same,"growth, % of control at 10 µM",T47D,56.6%
same,"growth, % of control at 10 µM",IGROV-1,86.4%
same,"growth, % of control at 10 µM",OVCAR-4,83.7%
same,"growth, % of control at 10 µM",OVCAR-5,79%
same,"growth, % of control at 10 µM",OVCAR-8,51.9%
same,"growth, % of control at 10 µM",SK-OV-3,79.5%
same,"growth, % of control at 10 µM",CCRF-CEM,57.1%
same,"growth, % of control at 10 µM",HL-60(TB),153%
same,"growth, % of control at 10 µM",K562,86%
same,"growth, % of control at 10 µM",MOLT-4,62.2%
same,"growth, % of control at 10 µM",[2],64.2%
same,"growth, % of control at 10 µM",786-0,69.5%
same,"growth, % of control at 10 µM",A498,105%
same,"growth, % of control at 10 µM",ACHN,113%
same,"growth, % of control at 10 µM",CAKI-1,81.7%
same,"growth, % of control at 10 µM",SN12C,89%
same,"growth, % of control at 10 µM",TK-10,101%
same,"growth, % of control at 10 µM",UO-31,74%
same,"growth, % of control at 10 µM",LOX IMVI,95.4%
same,"growth, % of control at 10 µM",M14,60%
same,"growth, % of control at 10 µM",Malme-3M,21.4%
same,"growth, % of control at 10 µM",SK-MEL-2,51.1%
same,"growth, % of control at 10 µM",SK-MEL-28,93.4%
same,"growth, % of control at 10 µM",UACC-257,54.4%
same,"growth, % of control at 10 µM",UACC-62,70.8%
same,"growth, % of control at 10 µM",DU-145,87.8%
same,"growth, % of control at 10 µM",PC-3,79.7%
same,"growth, % of control at 10 µM",SF-268,66.8%
same,"growth, % of control at 10 µM",SF-295,81.3%
same,"growth, % of control at 10 µM",SF-539,107%
same,"growth, % of control at 10 µM",SNB-19,105%
same,"growth, % of control at 10 µM",SNB-75,88.5%
same,"growth, % of control at 10 µM",U-251,86.6%
same,growth percent at 10 µM,cells [3],71%
same,inhibition at 10 µM,cells [4],74%
same,inhibition at 10 µM,Leukemia cell,84%
same,growth percent at 10 µM,cells [5],90%
same,inhibition at 10 µM,Melanoma cell,69%
same,inhibition at 10 µM,cells [6],89%
same,inhibition at 10 µM,cells [7],68%
same,"growth, % of control at 10 µM",A549,91.2%
same,"growth, % of control at 10 µM",EKVX,70.5%
same,"growth, % of control at 10 µM",HOP-62,43.1%
same,"growth, % of control at 10 µM",HOP-92,67.8%
same,"growth, % of control at 10 µM",NCI-H226,94.1%
same,"growth, % of control at 10 µM",NCI-H23,82.8%
same,"growth, % of control at 10 µM",NCI-H322M,41.8%
same,"growth, % of control at 10 µM",NCI-H460,86.1%
same,"growth, % of control at 10 µM",NCI-H522,41%
same,"growth, % of control at 10 µM",COLO 205,117%
same,"growth, % of control at 10 µM",HCC 2998,83.5%

# — ChEMBL document CHEMBL1140227, “Histone deacetylase inhibitors through click chemistry” (J Med Chem, 2008)
